Experimental data as given in ChEMBL document CHEMBL1146021, “Calcium channel antagonists discovered by a multidisciplinary approach” (J Med Chem, 2006).
The source made the active and inactive calls.

Tests used:
Cavia porcellus [1] = species: Cavia porcellus; assay: Negative chronotropic activity in guinea pig right atrium at 50 uM; format: functional, Cardiac atrium
How it was run: (§1)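 Spontaneously beating guinea-pig right atria in PSS, 35 °C, pH 7.4, 95% O2/5% CO2. Cumulative concentrations 0.01-100 μM in DMSO (≤0.3% in bath), each to steady state. Rate decrease taken as percent of control (pretreatment 170-195 beats/min), n = 6-8. EC30 by Probit analysis.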

Cavia porcellus [2] = species: Cavia porcellus; assay: Negative inotropic activity in guinea pig left atrium; format: functional; details: Cardiac atrium
How it was run: (§2)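 Guinea-pig left atria driven at 1 Hz (0.6-0.8 ms pulses, about 50% threshold voltage) in PSS, 35 °C, pH 7.4, 95% O2/5% CO2. Isometric tension recorded. Cumulative concentrations 0.01-100 μM in DMSO (≤0.3%), each to steady state. Percent decrease in developed tension, n = 4-6. EC50 by Probit analysis.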

Cavia porcellus [3] = species: Cavia porcellus; assay: Negative inotropic activity in guinea pig left atrium at 50 uM; format: functional, Cardiac atrium; how it was run: as §2
Cavia porcellus [4] = species: Cavia porcellus; assay: Antagonist activity against calcium channel assessed as inhibition of calcium-induced contraction of potassium ion-depolarized guinea pig ileum longitudinal smooth muscle at 500 uM; format: functional; set-up: scale not given: the % may be the effect or the level left
How it was run: (§3)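 Guinea-pig ileum longitudinal smooth muscle segments (2 cm) held at 300-400 mg resting tension, 37 °C, in oxygenated (100% O2) Hepes-buffered PSS at pH 7.4. Isometric contraction recorded. Inhibition expressed as percentage of control. Probit log concentration–response analysis, n = 6-8.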

Cavia porcellus [5] = species: Cavia porcellus; assay: Antagonist activity against calcium channel assessed as inhibition of calcium-induced contraction of potassium ion-depolarized guinea pig ileum longitudinal smooth muscle; format: functional; how it was run: as §3
Cavia porcellus [6] = species: Cavia porcellus; assay: Antagonist activity against calcium channel assessed as inhibition of carbachol-induced tonic contraction of guinea pig ileum longitudinal smooth muscle; format: functional
How it was run: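 Guinea-pig ileum longitudinal smooth muscle segments (2 cm), 300-400 mg resting tension, 37 °C, oxygenated Hepes-buffered PSS at pH 7.4, equilibrated 1 h. Two control carbachol curves run 30 min apart. Test agent (10 μM) added 30 min before the carbachol curve. Isometric inhibition expressed as percent of control.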

Cavia porcellus [7] = species: Cavia porcellus; assay: Vasorelaxant activity assessed as inhibition of calcium-induced contraction of potassium ion-depolarized guinea pig aortic strips at 50 uM; format: functional, Aorta; set-up: scale not given: the % may be the effect or the level left
How it was run: (§4)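 Helicoidal guinea-pig aortic strips in aerated PSS at 35 °C, contracted with 80 mM KCl (K+ substituted for Na+). At plateau (about 45 min), compounds added cumulatively at 0.1-500 μM in DMSO vehicle. Relaxation measured isometrically. IC50 by Probit analysis, n = 6-8.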

Cavia porcellus [8] = species: Cavia porcellus; assay: Negative inotropic activity in guinea pig left ventricular papillary muscle at 10 uM; format: functional, Muscle tissue
Cavia porcellus [9] = species: Cavia porcellus; assay: Negative inotropic activity in guinea pig left ventricular papillary muscle; format: functional; details: Muscle tissue
Cavia porcellus [10] = species: Cavia porcellus; assay: Cardiac activity in guinea pig heart measured as decrease in left ventricular pressure at 1 uM relative to control; format: functional; set-up: scale not given: the % may be the effect or the level left
How it was run: (§5)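 Langendorff-perfused isolated hearts from female guinea-pigs (300-400 g). Compounds given cumulatively at 0.001-1 μM, each step held to steady state (about 30 min). Read-outs: surface ECG (PR interval, heart rate), intraventricular balloon +(dP/dt)max and coronary perfusion pressure. Results given as percent change from basal at 1 μM, mean ± SEM.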

Cavia porcellus [11] = species: Cavia porcellus; assay: Cardiac activity in guinea pig heart measured as decrease in heart rate at 1 uM by ECG relative to control; format: functional; set-up: scale not given: the % may be the effect or the level left; how it was run: as §5
Cavia porcellus [12] = species: Cavia porcellus; assay: Cardiac activity in guinea pig heart measured as decrease in coronary perfusion pressure at 1 uM relative to control; format: functional; set-up: scale not given: the % may be the effect or the level left; how it was run: as §5
Cavia porcellus [13] = species: Cavia porcellus; assay: Cardiac activity in guinea pig heart measured as prolongation of atrioventricular conduction time at 1 uM relative to control; format: functional; how it was run: as §5
Cavia porcellus [14] = species: Cavia porcellus; assay: Negative chronotropic activity in guinea pig right atrium at 10 uM; format: functional, Cardiac atrium; how it was run: as §1
Cavia porcellus [15] = species: Cavia porcellus; assay: Vasorelaxant activity assessed as inhibition of calcium-induced contraction of potassium ion-depolarized guinea pig aortic strips at 100 uM; format: functional, Aorta; set-up: scale not given: the % may be the effect or the level left; how it was run: as §4
Cavia porcellus [16] = species: Cavia porcellus; assay: Negative chronotropic activity in guinea pig right atrium at 5 uM; format: functional, Cardiac atrium; how it was run: as §1
Cavia porcellus [17] = species: Cavia porcellus; assay: Negative inotropic activity in guinea pig left atrium at 5 uM; format: functional, Cardiac atrium; how it was run: as §2
Cavia porcellus [18] = species: Cavia porcellus; assay: Antagonist activity against calcium channel assessed as inhibition of calcium-induced contraction of potassium ion-depolarized guinea pig ileum longitudinal smooth muscle at 10 uM; format: functional; set-up: scale not given: the % may be the effect or the level left; how it was run: as §3
[19] = target: T1, Voltage-dependent L-type calcium channel subunit alpha-1C (Rattus norvegicus, UniProt P22002); assay: Inhibition of [3H]diltiazem binding to Sprague-Dawley rat cardiomyocytes at 10 nM relative to control; details: read-out: Activity
T1 sequence (P22002 whole entry, the tested form may be a part): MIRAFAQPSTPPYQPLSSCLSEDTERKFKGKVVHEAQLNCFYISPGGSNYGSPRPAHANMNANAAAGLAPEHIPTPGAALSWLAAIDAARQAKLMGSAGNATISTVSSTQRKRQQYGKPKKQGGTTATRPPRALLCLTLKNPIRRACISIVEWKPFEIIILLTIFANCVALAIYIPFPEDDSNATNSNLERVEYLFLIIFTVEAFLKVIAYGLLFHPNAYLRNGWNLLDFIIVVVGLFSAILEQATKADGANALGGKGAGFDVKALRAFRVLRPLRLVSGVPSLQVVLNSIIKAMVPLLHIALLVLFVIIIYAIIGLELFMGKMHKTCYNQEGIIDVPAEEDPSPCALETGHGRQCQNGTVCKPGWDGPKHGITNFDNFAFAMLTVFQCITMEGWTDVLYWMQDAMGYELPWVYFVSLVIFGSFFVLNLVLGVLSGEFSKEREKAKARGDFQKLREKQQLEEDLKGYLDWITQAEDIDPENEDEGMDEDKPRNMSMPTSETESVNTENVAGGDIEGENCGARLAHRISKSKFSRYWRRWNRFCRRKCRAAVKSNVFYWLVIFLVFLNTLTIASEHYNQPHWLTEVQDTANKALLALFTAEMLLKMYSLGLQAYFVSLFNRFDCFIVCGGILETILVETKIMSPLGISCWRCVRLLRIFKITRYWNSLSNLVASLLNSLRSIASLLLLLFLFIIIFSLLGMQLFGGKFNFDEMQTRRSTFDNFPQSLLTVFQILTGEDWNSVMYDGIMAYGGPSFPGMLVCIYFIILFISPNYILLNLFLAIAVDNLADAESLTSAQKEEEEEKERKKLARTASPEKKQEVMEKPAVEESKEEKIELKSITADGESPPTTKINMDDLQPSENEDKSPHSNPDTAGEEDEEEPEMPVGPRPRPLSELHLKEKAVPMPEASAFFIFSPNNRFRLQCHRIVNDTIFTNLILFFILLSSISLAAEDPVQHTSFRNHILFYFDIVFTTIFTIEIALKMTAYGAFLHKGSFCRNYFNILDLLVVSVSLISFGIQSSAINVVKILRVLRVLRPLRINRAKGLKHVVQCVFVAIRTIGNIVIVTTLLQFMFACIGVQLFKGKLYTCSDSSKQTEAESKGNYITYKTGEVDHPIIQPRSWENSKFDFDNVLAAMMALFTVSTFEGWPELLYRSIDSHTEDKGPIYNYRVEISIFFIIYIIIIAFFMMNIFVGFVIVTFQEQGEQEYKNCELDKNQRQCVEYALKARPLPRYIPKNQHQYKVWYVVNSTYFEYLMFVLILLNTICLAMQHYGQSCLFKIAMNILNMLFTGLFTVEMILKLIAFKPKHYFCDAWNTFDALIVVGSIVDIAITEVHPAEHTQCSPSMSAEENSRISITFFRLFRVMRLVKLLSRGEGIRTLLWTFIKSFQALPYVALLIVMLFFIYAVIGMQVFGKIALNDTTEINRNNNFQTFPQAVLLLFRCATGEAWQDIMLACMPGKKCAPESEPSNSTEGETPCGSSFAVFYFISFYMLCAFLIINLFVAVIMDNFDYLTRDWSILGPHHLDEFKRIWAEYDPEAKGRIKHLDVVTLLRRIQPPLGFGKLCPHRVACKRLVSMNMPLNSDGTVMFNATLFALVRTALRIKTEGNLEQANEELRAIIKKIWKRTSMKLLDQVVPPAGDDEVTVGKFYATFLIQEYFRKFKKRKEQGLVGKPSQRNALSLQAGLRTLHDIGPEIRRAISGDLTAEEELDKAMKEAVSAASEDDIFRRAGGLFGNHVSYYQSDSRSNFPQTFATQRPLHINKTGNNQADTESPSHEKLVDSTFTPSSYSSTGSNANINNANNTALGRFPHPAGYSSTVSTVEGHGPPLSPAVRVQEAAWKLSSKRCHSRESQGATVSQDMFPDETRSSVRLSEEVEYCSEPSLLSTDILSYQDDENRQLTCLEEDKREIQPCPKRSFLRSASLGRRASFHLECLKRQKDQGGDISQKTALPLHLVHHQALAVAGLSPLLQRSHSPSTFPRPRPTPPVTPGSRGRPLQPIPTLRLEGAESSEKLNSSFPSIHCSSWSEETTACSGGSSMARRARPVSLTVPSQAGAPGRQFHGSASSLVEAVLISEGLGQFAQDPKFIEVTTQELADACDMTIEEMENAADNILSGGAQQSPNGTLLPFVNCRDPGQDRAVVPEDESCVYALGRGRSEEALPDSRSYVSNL
How it was run: (§6)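 Cardiomyocytes from male Sprague-Dawley rats, isolated by Langendorff perfusion and stored frozen (200 μg per tube). Incubated with 5 nM [3H]diltiazem and test ligand (0.1 nM-100 μM) in 50 mM Tris pH 7.4, 25 °C, 90 min. Bound ligand separated by filtration. Nonspecific binding with 100 μM diltiazem. Triplicates. pIC50 from sigmoidal fit; Ki by Cheng-Prusoff.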

Cavia porcellus [20] = species: Cavia porcellus; assay: Vasorelaxant activity assessed as inhibition of calcium-induced contraction of potassium ion-depolarized guinea pig aortic strips; format: functional; details: Aorta; how it was run: as §4
Cavia porcellus [21] = species: Cavia porcellus; assay: Cardiac activity in guinea pig heart measured as increase in coronary perfusion pressure at 1 uM relative to control; format: functional; how it was run: as §5
Cavia porcellus [22] = species: Cavia porcellus; assay: Negative chronotropic activity in guinea pig right atrium at 100 uM; format: functional, Cardiac atrium; details: in the assay text read “50 uM” for “100 uM”; how it was run: as §1
Cavia porcellus [23] = species: Cavia porcellus; assay: Negative inotropic activity in guinea pig left atrium at 100 uM; format: functional, Cardiac atrium; details: in the assay text read “50 uM” for “100 uM”; how it was run: as §2
Cavia porcellus [24] = species: Cavia porcellus; assay: Negative inotropic activity in guinea pig left atrium at 500 uM; format: functional, Cardiac atrium
Cavia porcellus [25] = species: Cavia porcellus; assay: Negative inotropic activity in guinea pig left atrium at 1 uM; format: functional, Cardiac atrium; how it was run: as §2
Cavia porcellus [26] = species: Cavia porcellus; assay: Antagonist activity against calcium channel assessed as inhibition of calcium-induced contraction of potassium ion-depolarized guinea pig ileum longitudinal smooth muscle at 100 uM; format: functional; set-up: scale not given: the % may be the effect or the level left; how it was run: as §3
Cavia porcellus [27] = species: Cavia porcellus; assay: Negative inotropic activity in guinea pig left ventricular papillary muscle at 500 uM; format: functional, Muscle tissue
Cavia porcellus [28] = species: Cavia porcellus; assay: Negative chronotropic activity in guinea pig right atrium; format: functional; details: Cardiac atrium; how it was run: as §1
Cavia porcellus [29] = species: Cavia porcellus; assay: Antagonist activity against calcium channel assessed as inhibition of calcium-induced contraction of potassium ion-depolarized guinea pig ileum longitudinal smooth muscle at 50 uM; format: functional; set-up: scale not given: the % may be the effect or the level left; how it was run: as §3
[30] = target: T1, Voltage-dependent L-type calcium channel subunit alpha-1C; assay: Inhibition of [3H]diltiazem binding to Sprague-Dawley rat cardiomyocytes; how it was run: as §6
Cavia porcellus [31] = species: Cavia porcellus; assay: Negative inotropic activity in guinea pig left ventricular papillary muscle at 50 uM; format: functional, Muscle tissue
[32] = target: T1, Voltage-dependent L-type calcium channel subunit alpha-1C; assay: Inhibition of [3H]diltiazem binding to Sprague-Dawley rat cardiomyocytes at 100 uM relative to control; details: read-out: Activity; how it was run: as §6
Cavia porcellus [33] = species: Cavia porcellus; assay: Negative inotropic activity in guinea pig left ventricular papillary muscle at 1 uM; format: functional, Muscle tissue

With `CC(=O)c1ccccc1N1C(=O)CSCC1=O` the Activity (Cavia porcellus [1]) was 3%, the EC50 (Cavia porcellus [2]) was 0.4 µM and the Activity (Cavia porcellus [3]) was 61%. For the same molecule, the Activity (Cavia porcellus [4]) was 55%, the EC50 (Cavia porcellus [5]) was 124 µM and the Activity (Cavia porcellus [6]) was “inactive”. For the same molecule, the Activity (Cavia porcellus [7]) was 5%, the Activity (Cavia porcellus [8]) was 89% and the EC50 (Cavia porcellus [9]) was 0.066 µM. It also gave an Activity (Cavia porcellus [10]) of 17%, an Activity (Cavia porcellus [11]) of 14% and an Activity (Cavia porcellus [12]) of 6%. It also gave an Activity (Cavia porcellus [13]) of 15%.

`C[C@H]1CC(=O)[C@](C)(CC(=O)c2ccc(Cl)cc2)C(=O)C1` was tested, and the EC50 (Cavia porcellus [2]) was 7.51 µM, the Activity (Cavia porcellus [3]) was 78% and the Activity (Cavia porcellus [14]) was 2%. It also gave an Activity (Cavia porcellus [15]) of 16%.

`O=C(O)[C@@H]1CCCN1S(=O)(=O)c1ccccc1` showed an EC50 (Cavia porcellus [2]) of 0.91 µM, an Activity (Cavia porcellus [3]) of 66% and an Activity (Cavia porcellus [16]) of 22%. The Activity (Cavia porcellus [7]) was 3%.

For `O=S(=O)(c1ccc(Cl)cc1)N1CCC[C@@H]1c1cccs1`, the EC50 (Cavia porcellus [2]) was 0.31 µM, the Activity (Cavia porcellus [17]) was 84% and the Activity (Cavia porcellus [14]) was 4%. For the same molecule, the Activity (Cavia porcellus [18]) was 90%, the EC50 (Cavia porcellus [5]) was 1.18 µM and the IC50 (Cavia porcellus [6]) was 8.21 µM. The inhibition at 0.01 µM [19] was -24.8%, the Activity (Cavia porcellus [15]) was 74% and the IC50 (Cavia porcellus [20]) was 5.62 µM. It also gave an Activity (Cavia porcellus [8]) of 93%, an EC50 (Cavia porcellus [9]) of 1.38 µM and an Activity (Cavia porcellus [10]) of 6%. The Activity (Cavia porcellus [11]) was “inactive”, the Activity (Cavia porcellus [21]) was 17% and the Activity (Cavia porcellus [13]) was 20%.

For `CC(C)(C)N(OC(=O)c1ccccc1)C(=O)C(F)(F)F`, the Activity (Cavia porcellus [22]) was 7%, the Activity (Cavia porcellus [23]) was 52% and the EC50 (Cavia porcellus [2]) was 6.13 µM. It also gave an Activity (Cavia porcellus [15]) of 10%.

`COC(=O)c1ccccc1-n1cccc1C(=O)C(Cl)(Cl)Cl` was tested, and the Activity (Cavia porcellus [22]) was 33%, the EC50 (Cavia porcellus [2]) was 3.91 µM and the Activity (Cavia porcellus [24]) was 76%. For the same molecule, the Activity (Cavia porcellus [15]) was 20%.

With `CCOC1(c2ccc(Br)cc2)SC=C(C)n2c1noc2=O` (configuration not stated) the Activity (Cavia porcellus [22]) was 5%, the EC50 (Cavia porcellus [2]) was 0.04 µM and the Activity (Cavia porcellus [25]) was 77%. It also gave an Activity (Cavia porcellus [26]) of 3%, an IC50 (Cavia porcellus [6]) of 40 µM and an Activity (Cavia porcellus [15]) of 19%. For the same molecule, the Activity (Cavia porcellus [27]) was 2%, the Activity (Cavia porcellus [10]) was 3% and the Activity (Cavia porcellus [11]) was 14%. The Activity (Cavia porcellus [12]) was 9% and the Activity (Cavia porcellus [13]) was 32%.

Work on `O=S(=O)(c1ccc(Cl)cc1)N(C1CCNCC1)C1CC1` yielded an Activity (Cavia porcellus [1]) of 64%, an EC50 (Cavia porcellus [2]) of 0.313 µM and an EC30 (Cavia porcellus [28]) of 0.48 µM. The Activity (Cavia porcellus [3]) was 76%, the Activity (Cavia porcellus [29]) was 89% and the EC50 (Cavia porcellus [5]) was 14.2 µM. For the same molecule, the IC50 (Cavia porcellus [6]) was 34.5 µM, the Ki [30] was 3.02 µM and the Activity (Cavia porcellus [15]) was 19%. The Activity (Cavia porcellus [31]) was 78%, the EC50 (Cavia porcellus [9]) was 10.2 µM and the Activity (Cavia porcellus [10]) was 12%. The Activity (Cavia porcellus [11]) was 12%, the Activity (Cavia porcellus [12]) was 13% and the Activity (Cavia porcellus [13]) was “inactive”.

Work on `Cc1snc(S(=O)(=O)Cc2c(F)cccc2Cl)c1C#N` yielded an Activity (Cavia porcellus [1]) of 22%, an EC50 (Cavia porcellus [2]) of 2.28 µM and an Activity (Cavia porcellus [3]) of 80%. For the same molecule, the Activity (Cavia porcellus [15]) was 23%.

For `O=S(=O)(c1ccc(Br)cc1)N1CCCCCC1`, the Activity (Cavia porcellus [1]) was 4%, the EC50 (Cavia porcellus [2]) was 0.36 µM and the Activity (Cavia porcellus [3]) was 91%. The Activity (Cavia porcellus [15]) was 33%.

Work on `COC(=O)c1c(-c2c(Cl)cccc2Cl)noc1C` yielded an EC50 (Cavia porcellus [2]) of 0.92 µM, an Activity (Cavia porcellus [3]) of 84% and an Activity (Cavia porcellus [14]) of 13%. It also gave an Activity (Cavia porcellus [26]) of 99%, an EC50 (Cavia porcellus [5]) of 6.65 µM and an IC50 (Cavia porcellus [6]) of 33.7 µM. The inhibition at 100 µM [32] was 59.6%, the Activity (Cavia porcellus [7]) was 30% and the Activity (Cavia porcellus [33]) was 87%. It also gave an EC50 (Cavia porcellus [9]) of 0.036 µM, an Activity (Cavia porcellus [10]) of 31% and an Activity (Cavia porcellus [11]) of 4%. The Activity (Cavia porcellus [12]) was “inactive” and the Activity (Cavia porcellus [13]) was 14%.
